The record followed here is ChEMBL document CHEMBL3792386, “Design, Synthesis, and Biological Evaluation of Novel Selenium (Se-NSAID) Molecules as Anticancer Agents” (J Med Chem, 2016).

In test [1] the test system is UACC-903. As to the kind of experiment: Antiproliferative activity against human UACC-903 cells assessed as reduction in cell viability after 24 hrs by MTT assay. In kind it is functional, cell-based. Conditions: UACC-903, 24 h. A digest of the protocol:
(§1)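 3000 cells/well incubated in triplicate with serial concentrations of compound for 24, 48 or 72 h at 37 °C. MTT (5.0 mg/mL solution) added 3 h before the end. Formazan dissolved in DMSO, absorbance read at 570 and 630 nm. Viability normalised to vehicle control. IC50 from non-linear regression (variable slope), mean ± SD of triplicates.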

Test [2] relates to MDA-MB-231. Kind of test: Antiproliferative activity against human MDA-MB-231 cells assessed as reduction in cell viability after 24 hrs by MTT assay. In kind it is functional, cell-based. Conditions: MDA-MB-231, 24 h. A digest of the protocol:
as §1
(In general: Tetrazolium assays rely on reduction of a dye to a coloured formazan, in cell work by metabolically active cells.)

In test [3] the test system is MDA-MB-231. As to the kind of experiment: Antiproliferative activity against human MDA-MB-231 cells assessed as reduction in cell viability after 48 hrs by MTT assay. In kind it is functional, cell-based. To be noted: MDA-MB-231, 48 h. A digest of the protocol: as §1
Test [4] concerns UACC-903. Kind of test: Antiproliferative activity against human UACC-903 cells assessed as reduction in cell viability after 72 hrs by MTT assay. In kind it is functional, cell-based. To be noted: UACC-903, 72 h. In a few lines: as §1
Test [5] relates to HT-29. As to the kind of experiment: Antiproliferative activity against human HT-29 cells assessed as reduction in cell viability after 24 hrs by MTT assay. Conditions: HT-29, 24 h. In kind it is functional, cell-based. In a few lines:
as §1

Test [6] in a line: Antiproliferative activity against human PANC1 cells assessed as reduction in cell viability after 72 hrs by MTT assay. In kind it is functional, cell-based. To be noted: PANC-1, 72 h. A digest of the protocol:
as §1

Test [7] in a line: Antiproliferative activity against human PANC1 cells assessed as reduction in cell viability after 48 hrs by MTT assay. In kind it is functional, cell-based. Conditions: PANC-1, 48 h. In a few lines:
as §1

Test [8] deals with MDA-MB-231. Kind of test: Antiproliferative activity against human MDA-MB-231 cells assessed as reduction in cell viability after 72 hrs by MTT assay. In kind it is functional, cell-based. To be noted: MDA-MB-231, 72 h. In a few lines: as §1
For test [9], the system named is HT-29. Kind of test: Antiproliferative activity against human HT-29 cells assessed as reduction in cell viability after 48 hrs by MTT assay. In kind it is functional, cell-based. Conditions: HT-29, 48 h. In a few lines: as §1
Test [10] relates to HT-29. Kind of test: Antiproliferative activity against human HT-29 cells assessed as reduction in cell viability after 72 hrs by MTT assay. In kind it is functional, cell-based. Conditions: HT-29, 72 h. In a few lines:
as §1

Test [11] relates to UACC-903. Kind of test: Antiproliferative activity against human UACC-903 cells assessed as reduction in cell viability after 48 hrs by MTT assay. In kind it is functional, cell-based. To be noted: UACC-903, 48 h. A digest of the protocol: as §1
Test [12] in a line: Antiproliferative activity against human PANC1 cells assessed as reduction in cell viability after 24 hrs by MTT assay. In kind it is functional, cell-based. To be noted: PANC-1, 24 h. In a few lines:
as §1

The test system of test [13] is HCT-116. As to the kind of experiment: Induction of cell death in human HCT116 cells at 1 mM after 24 hrs by ethidium bromide staining-based fluorescence microscopy. In kind it is functional. A digest of the protocol:
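HCT116 cells were exposed for 24 h with a DMSO vehicle comparison, then trypsinized and stained with calcein-AM (live, esterase activity) and ethidium homodimer-1 (dead, lost membrane integrity). Fluorescence microscopy was done at 20X, and the percentage of dead cells was calculated as mean ±SD.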

Test [14] relates to HCT-116. As to the kind of experiment: Cytotoxicity against human HCT116 cells assessed as reduction in cell viability after 48 hrs MTT assay. In kind it is functional, cell-based. In a few lines:
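Cells (HCT116, nHDF in serum-free fibroblast medium with growth kit, or MEFs) exposed to increasing compound concentrations for 48 h at 37 °C. Viability read by MTT: 3000 cells/well, triplicate, MTT 3 h before end, formazan in DMSO, absorbance 570/630 nm. Mean ± SD.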

As usually defined, the IC50 is the point on the concentration scale where inhibition reaches its midpoint.

Calls of active or inactive are those of the source. The rule behind the calls is not given here. Bounds are passed on as bounds.

On to `CC(C)Cc1ccc(C(C)C(=O)O)cc1` (stereo not given) [IBUPROFEN], for which the IC50 in [1], in [2], in test [3], in test [4], in test [5] and in test [6] was more than 50 µM each time. Besides, the IC50 in [7], in test [8], in test [9], in test [10], in test [11] and in test [12] was more than 50 µM in each case.
Turning to `COc1ccc2cc([C@H](C)C(=O)NCC[Se]C#N)ccc2c1`, the IC50 in test [1], in [2], in test [3], in test [4], in test [5] and in test [6] was more than 50 µM in each case. Moreover, the IC50 in [7], in [8], in test [9], in test [10], in test [11] and in test [12] was more than 50 µM in each case.
With `CC(=O)Oc1ccccc1C(=O)[Se]CCBr`, the half-maximal inhibitory concentration (IC50) was 22.7 µM in [1]; 23.7 µM in test [2]; 18.7 µM in test [3]; 10.2 µM in test [4]; 28.5 µM in test [5]; more than 50 µM in [6]. The IC50 in [7] is more than 50 µM; in test [8] it was 8.7 µM; in test [9] it was 27.7 µM; in test [10] it was 19.3 µM; in test [11], 19.4 µM; in test [12], 39.3 µM.
In the case of `CC(=O)Oc1ccccc1C(=O)[Se]CC[Se]C#N`, the IC50 in [1] was more than 50 µM; in test [2], more than 50 µM; in [3], 34.2 µM; in [4], 12.7 µM; in test [5], more than 50 µM; in test [6] it was 9.6 µM. For the same compound, the IC50 in test [7] is 18.9 µM; in test [8], 18.6 µM; in [9], 27.5 µM; in test [10], 17.7 µM; in test [11], 15.8 µM; in [12], more than 50 µM.
On to `CC(=O)Oc1ccccc1C(=O)O` [ASPIRIN], for which the IC50 in [1], in [2], in test [3], in test [4], in [5] and in [6] was more than 50 µM throughout. In addition, the IC50 in test [7], in test [8], in test [9], in test [10], in [11] and in [12] was more than 50 µM in each case. Also, the outcome in [13] was inactive. Further, in test [14], the result was Active.
As for `CC(=O)Oc1ccccc1C(=O)OCC[Se]C#N`, the IC50 in [1] was 33.9 µM; in test [2], more than 50 µM; in test [3] it was 23.8 µM; in [4] it was 17.6 µM; in test [5], 10.2 µM; in [6], 15.1 µM. Moreover, the IC50 in test [7] amounted to 36.1 µM; in test [8], 34.3 µM; in test [9], 30.9 µM; in test [10] it was 20.2 µM; in test [11], 14.5 µM; in test [12], 38.7 µM.
Regarding `C[Se]CC(NC(=O)c1ccccc1OC(C)=O)C(=O)O` (stereo not given), the IC50 in [1] was more than 50 µM; in [2], more than 50 µM; in test [3], more than 50 µM; in test [4], more than 50 µM; in test [5], more than 50 µM; in test [6], 27.6 µM. The concentration for half-maximal inhibition (IC50) in test [7] is 26.1 µM; in test [8], more than 50 µM; in test [9], more than 50 µM; in test [10], more than 50 µM; in test [11] it was more than 50 µM; in test [12], more than 50 µM.
`CC(=O)Oc1ccccc1C(=O)[Se]CC[Se]C(=O)c1ccccc1OC(C)=O`: the IC50 in test [1] stood at 17.2 µM; in test [2] it was 18.6 µM; in test [3], 11 µM; in test [4], 3 µM; in test [5], 18.6 µM; in test [6], 3.4 µM. For the same compound, the IC50 in test [7] worked out at 13.5 µM; in test [8], 7.6 µM; in test [9], 3.5 µM; in test [10] it was 5.5 µM; in [11] it was 3.6 µM; in test [12], 33.4 µM.
For the compound `COc1ccc2cc([C@H](C)C(=O)O)ccc2c1` [NAPROXEN], the IC50 in test [1], in test [2], in [3], in test [4], in test [5] and in test [6] was more than 50 µM in each case. Further, the IC50 in test [7], in test [8], in test [9], in test [10], in [11] and in [12] was more than 50 µM throughout.
As to `O=c1[nH]cc(F)c(=O)[nH]1`, the result in [14] was Active.
For the compound `CC(C)Cc1ccc(C(C)C(=O)NCC[Se]C#N)cc1` (stereo not given), the IC50 in test [1], in test [2], in test [3], in [4], in test [5] and in [6] was more than 50 µM in each case. In addition, the IC50 in test [7], in test [8], in [9], in [10], in test [11] and in test [12] was more than 50 µM in each case.
`CC(=O)Oc1ccccc1C(=O)NCCSC#N`: the IC50 is more than 50 µM in test [1]; more than 50 µM in test [2]; more than 50 µM in [3]; more than 50 µM in test [4]; more than 50 µM in test [5]; 8.7 µM in [6]. Besides, the IC50 in test [7] was 17.7 µM; in [8], more than 50 µM; in test [9] it was more than 50 µM; in test [10], more than 50 µM; in test [11], more than 50 µM; in test [12], more than 50 µM.
